# Experimental data pooled from the literature.
# Lines come from different studies, so protocols differ.
# Target: Myosin light chain kinase (MYLK3, Homo sapiens, UniProt Q32MK0)
# One construct used (Q32MK0 1-819): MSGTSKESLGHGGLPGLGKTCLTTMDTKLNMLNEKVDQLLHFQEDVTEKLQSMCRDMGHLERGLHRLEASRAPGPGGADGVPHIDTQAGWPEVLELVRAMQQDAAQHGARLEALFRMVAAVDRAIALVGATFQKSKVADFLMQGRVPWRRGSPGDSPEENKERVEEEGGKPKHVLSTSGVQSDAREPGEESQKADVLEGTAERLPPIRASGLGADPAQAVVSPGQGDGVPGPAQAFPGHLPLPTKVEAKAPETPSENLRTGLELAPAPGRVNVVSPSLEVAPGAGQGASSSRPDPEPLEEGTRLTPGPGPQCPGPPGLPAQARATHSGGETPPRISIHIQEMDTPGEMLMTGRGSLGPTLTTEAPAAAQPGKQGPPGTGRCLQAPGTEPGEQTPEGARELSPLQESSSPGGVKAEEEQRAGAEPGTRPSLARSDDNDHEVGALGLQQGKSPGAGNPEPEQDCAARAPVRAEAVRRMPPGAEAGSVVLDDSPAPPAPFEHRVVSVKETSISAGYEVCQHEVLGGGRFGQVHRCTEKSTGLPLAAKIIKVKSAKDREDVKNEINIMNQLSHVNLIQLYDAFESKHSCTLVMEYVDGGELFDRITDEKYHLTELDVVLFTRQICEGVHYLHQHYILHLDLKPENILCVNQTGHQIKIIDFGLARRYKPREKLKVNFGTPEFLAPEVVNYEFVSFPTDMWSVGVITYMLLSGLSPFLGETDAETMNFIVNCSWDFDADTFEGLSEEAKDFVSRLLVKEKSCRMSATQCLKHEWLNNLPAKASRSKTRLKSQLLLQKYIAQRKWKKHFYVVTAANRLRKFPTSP
SMILES,read-out,method,tested at,remaining binding [%]
O=C(c1ccc(Nc2nccc(-c3cc4ccccc4s3)n2)cc1)N1CCC(N2CCCC2)CC1,binding,competition with immobilised ligand,1 µM,2.5
N#CC1(c2ccccn2)CCN(Cc2cc(C(=O)N3CCCC3)c(=O)n3ccccc23)CC1,cell-free assay,competition with immobilised ligand,1 µM,76
O=C(NCCCN1CCOCC1)c1ccc(Nc2ncc(Cl)c(-c3ccc(Cl)s3)n2)cc1,binding,competition with immobilised ligand,1 µM,7.9
N[C@@H]1CCN(c2nccc(-c3cnn4ncccc34)n2)C1,binding,,1 µM,100
Nc1ncc2c(n1)-c1c([nH]c3ccc(C#CC4CC4)cc13)CCCC2,binding,competition with immobilised ligand,1 µM,91
CCN1CCN(Cc2ccc(C(=O)Nc3ccc(C)c(Oc4ccc5c(c4)CC(=O)N5)c3)cc2C(F)(F)F)CC1,binding,competition with immobilised ligand,1 µM,100
COc1ncc2cc3ccccc3nc2c1C#N,cell-free assay,competition with immobilised ligand,5 µM,96
COc1ccc2c(c1)O[C@H](c1ccc(OC)c(OC)c1)C[C@@H]2NC(=O)C1(c2ccc3c(c2)OC(F)(F)O3)CC1,cell-free assay,competition with immobilised ligand,1 µM,95
C[C@@H](c1ccc(-n2cnc3c(N)ncnc32)cc1)N1CCc2nn(C)c(Cc3ccccc3)c2C1=O,binding,competition with immobilised ligand,0.1 µM,100
CN(CCCC(F)(F)F)c1nccc(-c2cnn3ncccc23)n1,binding,,1 µM,100
NS(=O)(=O)c1cc(NC(=O)Cc2ccccc2)ccc1Oc1cccc(Cl)c1,cell-free assay,competition with immobilised ligand,1 µM,89
C[C@H]1CCN(c2nccc(-c3cnn4ncccc34)n2)C1,binding,,1 µM,98
C[C@@H]1CN(c2cc(-c3nn(C)c4ccc(OC5(C)CC5)cc34)ncn2)C[C@H](C)O1,cell-free assay,competition with immobilised ligand,1 µM,97
CNC(=O)[C@@H]1CC[C@@H](n2c(-c3ccc4cnccc4c3)nc3ccc(C(=O)NCc4cccc(C(N)=O)c4)cc32)C1,binding,competition with immobilised ligand,1 µM,100
Nc1c(C(=O)NCc2ccc(C(=O)NCCCC3CCCCC3)cc2)cnn1-c1ccccc1,cell-free assay,competition with immobilised ligand,0.1 µM,100
CN(C)c1nccc(-c2cnc3ncccn23)n1,binding,,1 µM,100
CS(=O)(=O)N1CCCC(NC(=O)[C@H](CCC2CCCCC2)NC(=O)c2ccc(CNC(=O)c3cnc4ccccn34)cc2)C1 (stereo partly drawn),cell-free assay,competition with immobilised ligand,0.1 µM,88
CC1CCCN1c1nccc(-c2cnn3ncccc23)n1 (stereo not drawn),binding,,1 µM,100
O=C(Nc1c[nH]nc1C(=O)NC1CCNCC1)c1cc(F)cc(F)c1,binding,competition with immobilised ligand,1 µM,90
c1cnn2ncc(-c3ccnc(N4CCC45COC5)n3)c2c1,binding,,1 µM,100
O=C(NCCCN1CCOCC1)c1ccc(Nc2nccc(-c3cc4ccccc4s3)n2)cc1,binding,competition with immobilised ligand,1 µM,3.6
